Measured values taken from ChEMBL document CHEMBL3870322, “New telmisartan-derived PPARγ agonists: Impact of the 3D-binding mode on the pharmacological profile” (Eur J Med Chem, 2016).
Calls of active or inactive are those of the source. No cut-off for these calls is given here.

Columns and labels:
[1] = target: T1, Peroxisome proliferator-activated receptor gamma (Homo sapiens, UniProt P37231); test: Transactivation at Gal4 fused PPARgamma LBD (unknown origin) expressed in African green monkey COS7 cells after 42 hrs by luciferase assay; format: cell-based, COS-7
T1 sequence (P37231 whole entry): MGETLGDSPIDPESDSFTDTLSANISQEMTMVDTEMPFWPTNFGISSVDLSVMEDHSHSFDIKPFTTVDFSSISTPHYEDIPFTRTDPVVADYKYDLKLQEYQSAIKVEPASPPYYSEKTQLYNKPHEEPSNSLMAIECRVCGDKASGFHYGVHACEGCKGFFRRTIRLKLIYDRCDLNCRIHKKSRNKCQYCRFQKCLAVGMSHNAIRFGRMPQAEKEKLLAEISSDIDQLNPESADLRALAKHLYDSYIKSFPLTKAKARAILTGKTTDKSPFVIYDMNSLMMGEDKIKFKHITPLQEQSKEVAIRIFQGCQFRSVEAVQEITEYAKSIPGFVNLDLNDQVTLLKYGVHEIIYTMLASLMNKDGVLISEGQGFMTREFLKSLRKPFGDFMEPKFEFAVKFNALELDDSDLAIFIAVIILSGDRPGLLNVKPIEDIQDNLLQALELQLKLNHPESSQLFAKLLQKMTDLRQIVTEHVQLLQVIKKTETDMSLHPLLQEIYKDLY

[2] = target: T2, Peroxisome proliferator-activated receptor gamma (Homo sapiens) (UniProt P37231); test: Intrinsic activity at Gal4 fused PPARgamma LBD (unknown origin) expressed in African green monkey COS7 cells after 42 hrs by luciferase assay relative to pioglitazone; format: cell-based; conditions: COS-7
T2 sequence (whole entry): T1 sequence (P37231 whole entry)
Summary of the method: (§1)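 COS-7 cells (10⁴/well, 24 h, 37 °C, 5% CO₂) transfected in serum-free medium with pGal5-TK-Luc, pGal4-hPPARγ-LBD and pRenilla-CMV (Lipofectamine 2000). After 4 h, compound or DMSO added across a concentration series. Dual-luciferase readout at 42 h, firefly normalized to Renilla. Maximal activation expressed as % of pioglitazone. Mean SD of three independent experiments, each run in triplicate.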

[3] = Growth inhibition of African green monkey COS7 cells at 50 uM after 72 hrs by crystal violet staining based assay; format: cell-based, COS-7; conditions: chlorocebus aethiops; for growth inhibition (GI): cos-7, 72 h, 50 µM; for inhibition at 72 h, 50 µM: COS7 cells, read-out: GI
Summary of the method: (§2)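 Cells seeded in complete DMEM, LNCaP at 5×10⁴/well on poly-D-lysine-coated wells, COS-7 at 3×10⁴/well. After 24 h at 37 °C, compound added at 50 µM final (DMSO vehicle). Exposure 72 h, then PBS wash, fixation in 1% […]/PBS, crystal violet staining of chromatin, absorbance 590 nm. Biomass given as % of vehicle control; mean SD of at least two independent experiments.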

3T3-L1 = test: Induction of triglyceride accumulation in insulin-stimulated mouse 3T3L1 preadipocytes at 10 uM after 9 days by Oil-Red O staining based assay relative to control
[4] = target: T3, Peroxisome proliferator-activated receptor gamma (Mus musculus, UniProt P37238); test: Full agonist activity at PPARgamma in mouse 3T3L1 preadipocytes assessed as increase in insulin induced adipocyte differentiation by measuring triglyceride accumulation at 10 uM after 9 days by Oil-Red O staining based assay relative to control; format: cell-based; conditions: 216 h
T3 sequence (P37238 whole entry): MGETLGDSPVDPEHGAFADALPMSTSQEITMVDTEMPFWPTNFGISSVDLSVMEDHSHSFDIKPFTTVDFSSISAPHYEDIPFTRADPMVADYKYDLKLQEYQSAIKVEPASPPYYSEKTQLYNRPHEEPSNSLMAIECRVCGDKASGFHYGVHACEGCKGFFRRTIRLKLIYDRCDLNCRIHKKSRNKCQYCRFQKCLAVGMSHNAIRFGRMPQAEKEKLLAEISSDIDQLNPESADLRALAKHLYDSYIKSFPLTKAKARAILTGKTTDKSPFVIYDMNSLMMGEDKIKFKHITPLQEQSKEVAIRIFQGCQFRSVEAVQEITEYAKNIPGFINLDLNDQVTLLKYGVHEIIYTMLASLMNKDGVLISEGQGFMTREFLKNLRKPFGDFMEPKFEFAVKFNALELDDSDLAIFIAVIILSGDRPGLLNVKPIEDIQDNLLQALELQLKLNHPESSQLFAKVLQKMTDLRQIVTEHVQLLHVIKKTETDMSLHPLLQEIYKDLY
Summary of the method: (§3)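 Postconfluent 3T3-L1 cells (DMEM, 10% FCS) differentiated over 9 days: 3 days with insulin (0.17 µM) plus dexamethasone (1 µM), 3 days with insulin (0.17 µM), then 3 days medium alone. Compound present throughout at 1 or 10 µM; DMSO vehicle. Day 9: PBS wash, Oil-Red O staining 1 h, dye extracted with 80% isopropanol, A515 read, expressed as ratio to vehicle; mean SD, three independent experiments.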

[5] = (§4) Growth inhibition of human LNCAP cells expressing PPARgamma at 50 uM after 72 hrs by crystal violet staining based assay; format: functional; conditions: read-out: GI; summary of the method: as §2
[6] = target: T3, Peroxisome proliferator-activated receptor gamma; test: Full agonist activity at PPARgamma in mouse 3T3L1 preadipocytes assessed as increase in insulin induced adipocyte differentiation by measuring triglyceride accumulation at 1 to 10 uM after 9 days by Oil-Red O staining based assay relative to control; format: cell-based; conditions: 216 h
[7] = target: T3, Peroxisome proliferator-activated receptor gamma; test: Full agonist activity at PPARgamma in mouse 3T3L1 preadipocytes assessed as increase in insulin induced adipocyte differentiation by measuring triglyceride accumulation at 1 uM after 9 days by Oil-Red O staining based assay; format: cell-based; conditions: 216 h; summary of the method: as §3
LNCaP = test: as §4; format: functional; summary of the method: as §2
[8] = target: T2, Peroxisome proliferator-activated receptor gamma (Homo sapiens); test: Intrinsic activity at Gal4 fused PPARgamma LBD (unknown origin) expressed in African green monkey COS7 cells at 20 uM after 42 hrs by luciferase assay relative to pioglitazone; format: cell-based; conditions: COS-7; summary of the method: as §1

| EC50 [1] [µM] | %max [2] [%] | %max [8] [%] | SMILES | growth inhibition (GI) [3] | fold change (FC) (3T3-L1) | fold change (FC) [4] | inhibition of growth at 50 µM [5] [%] | Activity [6] | Activity [7] | growth inhibition (GI) (LNCaP) | inhibition at 72 h, 50 µM [3] [%] |
| --- | --- | --- | --- | --- | --- | --- | --- | --- | --- | --- | --- |
| 1.86 | 40 | – | CCCc1cc2ccccc2n1Cc1ccc(-c2ccccc2C(=O)O)cc1 | – | – | > 3 | 27.4 to 54.1 | – | – | – | – |
| 0.4 | 55.4 | – | CCCCCc1nc2ccccc2n1Cc1ccc(-c2ccccc2C(=O)O)cc1 | Non-Toxic | – | – | – | Active | – | – | – |
| 0.21 | 75 | – | CCCCCCc1nc2ccccc2n1Cc1ccc(-c2ccccc2C(=O)O)cc1 | Non-Toxic | – | – | – | Active | – | – | – |
| 0.84 | 32.8 | – | CCCCCCCc1nc2ccccc2n1Cc1ccc(-c2ccccc2C(N)=O)cc1 | Toxic | – | – | – | – | Active | Active | – |
| 3.15 | 21.1 | – | CCCc1nc2ccccc2n1Cc1ccc(-c2ccccc2C(N)=O)cc1 | – | – | – | 33 | – | – | – | 33 |
| 3.06 | 37.8 | – | CCCCCCc1nc2ccccc2n1Cc1ccc(-c2ccccc2C(N)=O)cc1 | – | – | – | 78.5 | – | Active | – | 92.8 |
| 0.17 | 82.5 | – | CCCCCCCc1nc2ccccc2n1Cc1ccc(-c2ccccc2C(=O)O)cc1 | Non-Toxic | – | – | – | Active | – | – | – |
| 5.01 | 51.3 | – | CCCc1nc2ccccc2n1Cc1ccc(-c2ccccc2C#N)cc1 | – | – | – | 61.9 | – | – | – | 61.9 |
| 3.9 | 16.2 | – | CCCCCc1nc2ccccc2n1Cc1ccc(-c2ccccc2C(N)=O)cc1 | Toxic | – | – | – | – | Active | Active | – |

Further lines, the compound ahead of its results:

| SMILES | EC50 [1] [µM] | %max [2] [%] | %max [8] [%] | growth inhibition (GI) [3] | fold change (FC) (3T3-L1) | fold change (FC) [4] | inhibition of growth at 50 µM [5] [%] | Activity [6] | Activity [7] | growth inhibition (GI) (LNCaP) | inhibition at 72 h, 50 µM [3] [%] |
| --- | --- | --- | --- | --- | --- | --- | --- | --- | --- | --- | --- |
| CCCc1nc2ccccc2n1Cc1ccc(-c2ccccc2C(=O)O)cc1 | 4.17 to 4.19 | 49.6 | – | Non-Toxic | 3.2 | – | – | – | – | – | – |
| CCCC1Sc2ccccc2N1Cc1ccc(-c2ccccc2C(N)=O)cc1 (stereo not given) | – | – | 33.1 | – | – | – | 79 | – | – | – | 69.2 |
| CCCc1nc2ccccc2n1Cc1ccc(-c2ccc(C(=O)O)cc2)cc1 | 1.88 | 84.1 | – | Non-Toxic | 1.2 | – | – | – | – | – | – |
| CCCc1cc2ccccc2n1Cc1ccc(-c2ccccc2C#N)cc1 | 8.03 | 21.7 | – | – | – | – | 27.4 to 54.1 | – | – | – | 36.8 |
| CCCc1cc2ccccc2n1Cc1ccc(-c2ccccc2C(N)=O)cc1 | – | 11 | – | – | – | – | 27.4 to 54.1 | – | – | – | – |
| CCCC1Sc2ccccc2N1Cc1ccc(-c2ccccc2C(=O)O)cc1 (stereo not given) | 1.05 | 57.4 | – | Non-Toxic | – | > 3 | – | – | – | – | – |
| CCc1ccc(CCOc2ccc(CC3SC(=O)NC3=O)cc2)nc1 (stereo not given) [PIOGLITAZONE] | – | – | – | Non-Toxic | – | – | 55.8 | – | – | – | – |
| CCCc1nc2c(C)cc(-c3nc4ccccc4n3C)cc2n1Cc1ccc(-c2ccccc2C(=O)O)cc1 [TELMISARTAN] | 4.71 | 50.9 | – | Non-Toxic | – | 2 | – | – | – | – | – |
| CCCc1nc2ccccc2n1Cc1ccc(-c2cccc(C(=O)O)c2)cc1 | 6.24 | 44.7 | – | Non-Toxic | 2.5 | – | – | – | – | – | – |
